Measured values taken from ChEMBL document CHEMBL4152364, “Structure-activity relationship of novel (benzoylaminophenoxy)phenol derivatives as anti-prostate cancer agents” (Bioorg Med Chem, 2018).
pIC50: −log10 of the molar value. Activity calls are given as the source filed them. No cut-off for these calls is given here.

Key:
[1] = target: T1, Androgen receptor (Mus musculus) (UniProt P19091); test: Agonist activity at AR in mouse SC3 cells assessed as effect on cell proliferation after 3 days by CCK8 assay; assay type: cell-based
T1 sequence (whole entry): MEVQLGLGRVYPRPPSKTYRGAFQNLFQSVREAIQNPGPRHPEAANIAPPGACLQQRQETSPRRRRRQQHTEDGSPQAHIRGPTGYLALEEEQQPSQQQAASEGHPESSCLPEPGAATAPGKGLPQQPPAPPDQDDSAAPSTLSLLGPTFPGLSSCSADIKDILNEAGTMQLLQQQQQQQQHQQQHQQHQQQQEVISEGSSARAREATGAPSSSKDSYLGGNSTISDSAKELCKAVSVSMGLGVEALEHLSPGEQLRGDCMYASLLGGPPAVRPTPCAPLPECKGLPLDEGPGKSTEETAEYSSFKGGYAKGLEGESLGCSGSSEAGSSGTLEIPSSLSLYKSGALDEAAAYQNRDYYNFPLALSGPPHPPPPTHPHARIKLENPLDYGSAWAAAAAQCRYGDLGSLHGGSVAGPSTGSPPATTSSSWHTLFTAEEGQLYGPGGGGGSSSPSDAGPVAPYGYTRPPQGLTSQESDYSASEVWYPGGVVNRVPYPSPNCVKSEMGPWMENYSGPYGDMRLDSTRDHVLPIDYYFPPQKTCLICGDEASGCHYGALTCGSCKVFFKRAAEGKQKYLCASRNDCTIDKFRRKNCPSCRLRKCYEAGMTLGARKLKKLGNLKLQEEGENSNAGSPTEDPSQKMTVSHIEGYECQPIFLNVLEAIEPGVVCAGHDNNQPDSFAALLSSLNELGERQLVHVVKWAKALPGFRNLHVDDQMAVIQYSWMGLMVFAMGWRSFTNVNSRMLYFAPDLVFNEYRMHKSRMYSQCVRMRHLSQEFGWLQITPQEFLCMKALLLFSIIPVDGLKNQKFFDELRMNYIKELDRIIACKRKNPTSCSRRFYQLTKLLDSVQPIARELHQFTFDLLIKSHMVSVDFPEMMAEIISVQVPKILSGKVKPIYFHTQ
Procedure, shortened: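 SC-3 cells diluted to 20,000 cells/mL in MEM α with 2% charcoal-stripped FBS, seeded and held 24 h, then given serial dilutions of compound alone (DMSO as dilution control). Incubated 3 days at 37°C, 5% CO2. WST-8 (Cell Counting Kit-8) added for 2 h, absorbance read at 450 nm.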

[2] = target: T1, Androgen receptor (Mus musculus); test: Antagonist activity at AR in mouse SC3 cells assessed as inhibition of DHT-induced cell proliferation up to 10 uM after 3 days by CCK8 assay; assay type: cell-based
Procedure, shortened: (§1)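 SC-3 cells diluted to 20,000 cells/mL in MEM α with 2% charcoal-stripped FBS, seeded and held 24 h, then given compound or DMSO with 1 nM DHT for 3 days at 37°C, 5% CO2. Read-out: WST-8 (CCK-8) for 2 h, absorbance at 450 nm. Compounds screened first at 10 µM. IC50 measured over 0.01–10 µM when inhibition exceeded 50%, taken as the level halving DHT-induced growth versus control. Triplicate or more.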

[3] = target: T1, Androgen receptor (Mus musculus); test: Antagonist activity at AR in mouse SC3 cells assessed as inhibition of DHT-induced cell proliferation at 10 uM after 3 days by CCK8 assay relative to control; assay type: cell-based; procedure, shortened: as §1
PC-3 = test: Antiproliferative activity against human PC3 cells assessed as inhibition of cell proliferation after 3 days in presence of DHT by WST8 assay; assay type: functional, cell-based
Procedure, shortened: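 PC-3 cells kept in RPMI-1640 with 10% FBS, then diluted to 20,000 cells/mL in RPMI-1640 with 10% charcoal-stripped FBS. Seeded and held 24 h, then given serial dilutions of compound or DMSO with 1 nM DHT for 3 days. WST-8 added for 2 h, absorbance at 450 nm. Viability normalized to vehicle-treated cells as 1.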

[4] = Antagonist activity at AR in mouse SC3 cells assessed as inhibition of DHT-induced cell proliferation after 3 days by CCK8 assay

| Compound | Activity [1] | inhibition [2] | inhibition [3] [%] | inhibition (PC-3) | pIC50 [4] |
| --- | --- | --- | --- | --- | --- |
| COc1ccc(C(=O)Nc2cccc(Oc3ccc(O)cc3)c2C)cc1 | inactive |  |  |  |  |
| COc1cccc(C(=O)Nc2cccc(Oc3ccc(O)cc3)c2)c1 | inactive | inactive |  |  |  |
| COc1cccc(C(=O)N(C)c2cccc(Oc3ccc(O)cc3)c2)c1 | inactive | inactive |  |  |  |
| COc1ccc(C(=O)N(C)c2cccc(Oc3ccc(O)cc3)c2)cc1 | inactive | inactive |  |  |  |
| COc1cccc(C(=O)Nc2ccc(Oc3ccc(O)cc3)cc2OC)c1 | inactive |  | > 50 |  |  |
| COc1cccc(C(=O)Nc2cc(F)c(Oc3ccc(O)cc3)c(F)c2)c1 | inactive |  | > 50 | Dose-dependent effect |  |
| CN(C)c1ccc(C(=O)Nc2ccc(Oc3cccc(O)c3)cc2)cc1 | inactive |  | > 50 |  |  |
| COc1cccc(C(=O)Nc2ccc(Oc3ccc(O)cc3)c(Br)c2)c1 | inactive |  | > 50 |  |  |
| CN(C)c1ccccc1C(=O)Nc1cccc(Oc2cccc(O)c2)c1 | inactive | inactive |  |  |  |
| CN(C)c1cccc(C(=O)Nc2cccc(Oc3ccc(O)cc3)c2)c1 | inactive | inactive |  |  |  |
| COc1ccccc1C(=O)Nc1ccc(Oc2cccc(O)c2)cc1 | inactive | inactive |  |  |  |
| COc1ccc(C(=O)Nc2cccc(Oc3ccc(O)cc3)c2)cc1 | inactive |  |  |  |  |
| CN(C)c1cccc(C(=O)Nc2ccc(Oc3cccc(O)c3)cc2)c1 | inactive | inactive |  |  |  |
| COc1cccc(C(=O)Nc2ccc(Oc3ccc(O)cc3)c(C#N)c2)c1 | inactive | inactive |  |  |  |
| COc1ccccc1C(=O)Nc1ccc(C)c(Oc2ccc(O)cc2)c1 | inactive |  | > 50 |  |  |
| COc1cccc(C(=O)Nc2ccc(Oc3ccc(O)cc3)cc2C)c1 | inactive |  | > 50 |  |  |
| COc1ccc(C(=O)Nc2ccc(C)c(Oc3ccc(O)cc3)c2)cc1 | inactive |  |  |  |  |
| CN(C)c1ccc(C(=O)Nc2cccc(Oc3ccc(O)cc3)c2)cc1 | inactive |  | > 50 |  |  |
| COc1cccc(C(=O)Nc2ccc(Oc3ccc(O)cc3)c(C)c2)c1 |  |  | > 50 | Dose-dependent effect | 6.12 |
| COc1ccc(C(=O)Nc2ccc(Oc3cccc(O)c3)cc2)cc1 | inactive | inactive |  |  |  |

| Compound | Activity [1] | inhibition [2] | inhibition [3] [%] | inhibition (PC-3) | pIC50 [4] |
| --- | --- | --- | --- | --- | --- |
| COc1ccc(C(=O)Nc2cc(Oc3ccc(O)cc3)ccc2C)cc1 | inactive |  |  |  |  |
| CN(C)c1ccccc1C(=O)Nc1cccc(Oc2ccc(O)cc2)c1 | inactive |  | > 50 |  |  |
| COc1cccc(C(=O)Nc2ccc(Oc3ccc(O)cc3)cc2F)c1 | inactive |  | > 50 | Dose-dependent effect |  |
| CN(C)c1ccccc1C(=O)Nc1ccc(Oc2cccc(O)c2)cc1 | inactive | inactive |  |  |  |
| COc1cccc(C(=O)Nc2ccc(Oc3ccc(O)cc3)c(C(F)(F)F)c2)c1 | inactive |  | > 50 |  |  |
| COc1cccc(C(=O)Nc2cccc(Oc3cccc(O)c3)c2)c1 | inactive |  |  |  |  |
| COc1ccccc1C(=O)Nc1cccc(Oc2ccc(O)cc2)c1 | inactive |  |  |  |  |
| COc1cccc(C(=O)Nc2cc(Cl)c(Oc3ccc(O)cc3)c(Cl)c2)c1 | inactive |  | > 50 | Dose-dependent effect |  |
| C[C@](O)(CS(=O)(=O)c1ccc(F)cc1)C(=O)Nc1ccc(C#N)c(C(F)(F)F)c1 |  |  |  | inactive |  |
| COc1ccccc1C(=O)Nc1cccc(Oc2cccc(O)c2)c1 | inactive | inactive |  |  |  |
| COc1cccc(C(=O)N(C)c2ccc(Oc3ccc(O)cc3)c(C)c2)c1 | inactive |  | > 50 |  |  |
| COc1cccc(C(=O)Nc2ccc(Oc3ccc(O)cc3)c(F)c2F)c1 | inactive |  | > 50 | Dose-dependent effect |  |
| CN(C)c1cccc(C(=O)Nc2cccc(Oc3cccc(O)c3)c2)c1 | inactive |  |  |  |  |
| COc1cccc(C(=O)Nc2ccc(Oc3ccc(O)cc3)cc2O)c1 | inactive | inactive |  |  |  |
| COc1cccc(C(=O)Nc2ccc(Oc3ccc(O)cc3)c(F)c2)c1 | inactive |  | > 50 | Dose-dependent effect |  |
| COc1cccc(C(=O)Nc2ccc(Oc3cccc(O)c3)cc2)c1 | inactive |  |  |  |  |
| COc1ccc(C(=O)Nc2cccc(Oc3cccc(O)c3)c2)cc1 | inactive |  |  |  |  |
| COc1cccc(C(=O)Nc2ccc(Oc3ccc(O)cc3)cc2Cl)c1 | inactive |  | > 50 |  |  |
| COc1cccc(C(=O)Nc2ccc(Oc3ccc(O)cc3)c(Cl)c2)c1 | inactive |  | > 50 | Dose-dependent effect |  |
